Measurements reported in ChEMBL document CHEMBL1144725, “Seco-terpenoids and other constituents from Elateriospermum tapos” (J Nat Prod, 2008).
≈ marks a conversion by molar mass, not a printed value. Calls of active or inactive are those of the source. No cut-off for these calls is given here.

What was measured:
[1] = tested on: NCI-H187; assay: Cytotoxicity against human NCI-H187 cells at 10 ug/mL; format: functional, cell-based
[2] = tested on: Cancer cell lines; assay: Cytotoxicity against human breast cancer cells at 10 ug/mL; format: functional, cell-based
[3] = tested on: Mycobacterium tuberculosis; assay: Antimycobacterial activity against Mycobacterium tuberculosis H37Ra by microplate alamar blue assay; format: functional
Outline: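 Microplate Alamar Blue assay against Mycobacterium tuberculosis H37Ra, with isoniazid and kanamycin sulfate as reference drugs.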

[4] = Cytotoxicity against human breast cancer cells; format: functional, cell-based; conditions: Cancer cell lines
[5] = tested on: NCI-H187; assay: Cytotoxicity against human NCI-H187 cells; format: functional, cell-based
[6] = tested on: KB; assay: Cytotoxicity against human KB cells; format: functional, cell-based

Structure (SMILES) | Activity [1] | Activity [2] | other results
O=c1cc(-c2ccc(O)c(-c3c(O)cc(O)c4c(=O)cc(-c5ccc(O)cc5)oc34)c2)oc2cc(O)cc(O)c12 | inactive | inactive | 
CC(=O)O[C@H]1CC[C@]2(C)[C@H]3CC[C@]4(C)C(=CC[C@@]5(C(=O)O)CCC(C)(C)C[C@H]54)[C@]3(C)CC[C@H]2C1(C)C | inactive | inactive | 
COC(=O)C[C@@]1(C)C(C(C)(C)C(=O)OC)CC[C@@]2(C)C3=CC[C@@]4(C(=O)O)CCC(C)(C)CC4[C@]3(C)CCC12 (stereo partly specified) |  |  | MIC [3]: 3.13 µg/mL (≈ 5.9 µM); IC50 [4]: 7.08 µg/mL (≈ 13.3 µM); IC50 [5]: 4.65 µg/mL (≈ 8.76 µM)
C=C(C)[C@@H]1CC[C@]2(C)CC[C@]3(C)[C@H](CC[C@@H]4[C@@]5(C)CC[C@H](O)C(C)(C)[C@@H]5CC[C@]43C)[C@@H]12 | inactive | inactive | 
Cc1c2ccncc2c(C)c2c1[nH]c1ccccc12 [ELLIPTECINE] |  |  | IC50 [6]: 0.41 µg/mL (≈ 1.66 µM); IC50 [4]: 0.13 µg/mL (≈ 0.528 µM); IC50 [5]: 0.52 µg/mL (≈ 2.11 µM)
COc1cc(O)c2c(=O)cc(-c3ccc(OC)c(-c4c(O)cc(O)c5c(=O)cc(-c6ccc(O)cc6)oc45)c3)oc2c1 | inactive | inactive | 
C=C[C@]1(C)C=C2CC[C@@H]3C(C)(C)[C@H](O)C(=O)C[C@@]3(C)[C@@H]2C[C@@H]1O | inactive | inactive | 
C=Cc1c(C)c(O)cc2c1CCC(C(C)(C)C(=O)O)[C@@]2(C)CC(=O)O (stereo partly specified) | inactive | inactive | 
CC1(C)CC[C@]2(C(=O)O)CC=C3[C@]4(C)CC[C@H]5C(C)(C)[C@@H](O)CC[C@]5(C)[C@H]4CC[C@@]3(C)[C@@H]2C1 | inactive | inactive | 
NC[C@H]1O[C@H](O[C@H]2[C@H](O)[C@@H](O[C@H]3O[C@H](CO)[C@@H](O)[C@H](N)[C@H]3O)[C@H](N)C[C@@H]2N)[C@H](O)[C@@H](O)[C@@H]1O.O=S(=O)(O)O [KANAMYCIN SULFATE] |  |  | MIC [3]: 1.25 µg/mL
C=C[C@@]1(C)C(=O)C=C2C(=CC[C@@H]3C(C)(C)[C@H](O)C(=O)C[C@@]23C)[C@H]1O | inactive | inactive | 
C=C(C)[C@@H]1CC[C@]2(C)CC[C@]3(C)[C@H](CC[C@@H]4[C@@]5(C)CC[C@H](OC(C)=O)C(C)(C)[C@@H]5CC[C@]43C)[C@@H]12 | inactive | inactive | 
C=C(C)[C@H]1CC[C@]2(C)[C@H]3CC[C@@H]4[C@@]5(C)CC[C@H](O)C(C)(C)[C@@H]5CC[C@@]4(C)[C@]3(C)CC[C@@H]12 | inactive | inactive | 
COc1ccc(-c2cc(=O)c3c(O)cc(O)c(-c4cc(-c5cc(=O)c6c(O)cc(OC)cc6o5)ccc4O)c3o2)cc1 | inactive | inactive | 
COC(=O)C(C)(C)C1CC[C@@]2(C)C3=CC[C@@]4(C(=O)O)CCC(C)(C)CC4[C@]3(C)CCC2[C@@]1(C)CC(=O)O (stereo partly specified) | inactive | inactive | 
NNC(=O)c1ccncc1 [ISONIAZID] |  |  | MIC [3]: 0.05 µg/mL (≈ 0.365 µM)
COc1cc(O)c2c(=O)cc(-c3ccc(O)c(-c4c(O)cc(O)c5c(=O)cc(-c6ccc(O)cc6)oc45)c3)oc2c1 | inactive | inactive | 
CC1(C)[C@H](O)[C@@H](O)C[C@]2(C)[C@@H]1CC[C@]13C=C[C@](C)(C1)C(=O)C[C@H]32 | inactive | inactive | 
